PKD1 kinase inh – inhibitors of human PKD1 kinase, biochemical, fluorescence polarization; Serine/threonine-protein kinase D1 (Homo sapiens), Q15139; PKD1 kinase fluorescence polarization assay; inhibition, % (concentration not given with the values); 200,000 compounds, 0.056% hits; in the data active = inhibition above about 50%
p97 inhibitor – inhibitors of human p97 ATPase, primary screen, biochemical. 220,000 compounds, 0.42% hits. recombinant p97 ATPase, Kinase-Glo ATP luminescence, 3 h. AID 1481, 2009. inhibition, % at 8 µM; in the data active = inhibition above about 15%;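 note: 0% = DMSO vehicle and 100% = wells lacking enzyme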
Wee1 stabilizer – Wee1 degradation inhibitors, primary screen, cell-based, HeLa, Wee1K328M-luciferase, luminescence | Wee1-like protein kinase (Homo sapiens), P30291 | HeLa Luc-Wee1K328M stability; 100% = proteasome inhibitor MG132 effect | reporter increase, % at 5 µM | 220,000 compounds, 1.2% hits | AID 1321, 2008;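 active = activation above the mean of all tested compounds plus 3 SD, set per screening run, cut at about 8.8% in these data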;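 note: cells exposed to compound for 20 h before luminescence read; 0% = DMSO alone and 100% = MG132 at 30 µM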
Target sequence (P30291 whole entry K328M): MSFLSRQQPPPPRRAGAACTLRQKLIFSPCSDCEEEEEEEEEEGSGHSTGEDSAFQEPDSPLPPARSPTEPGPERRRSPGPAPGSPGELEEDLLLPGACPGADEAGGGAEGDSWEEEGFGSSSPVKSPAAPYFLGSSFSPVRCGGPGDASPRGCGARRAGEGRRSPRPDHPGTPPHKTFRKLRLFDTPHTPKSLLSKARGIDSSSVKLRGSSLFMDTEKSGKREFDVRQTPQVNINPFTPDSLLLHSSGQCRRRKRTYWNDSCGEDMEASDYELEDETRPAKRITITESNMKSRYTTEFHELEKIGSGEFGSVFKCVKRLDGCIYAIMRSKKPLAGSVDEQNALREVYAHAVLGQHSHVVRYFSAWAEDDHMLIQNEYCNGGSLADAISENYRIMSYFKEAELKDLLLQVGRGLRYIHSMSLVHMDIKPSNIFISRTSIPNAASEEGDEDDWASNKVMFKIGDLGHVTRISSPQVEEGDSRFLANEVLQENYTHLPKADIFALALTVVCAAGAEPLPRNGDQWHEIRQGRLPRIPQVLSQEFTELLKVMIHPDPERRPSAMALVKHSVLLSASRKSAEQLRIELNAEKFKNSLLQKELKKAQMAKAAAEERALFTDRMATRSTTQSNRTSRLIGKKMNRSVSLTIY
RBBP9 inhibitor – human RBBP9 inhibitors, primary screen, biochemical, fluorescence polarization, FP-Rh probe, HTS. Serine hydrolase RBBP9 (Homo sapiens), O75884. recombinant RBBP9. inhibition, % at 7.94 µM. 220,000 compounds, 0.2% hits;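 active = inhibition above the campaign mean of all tested compounds plus 3 SD, cut at about 14% in these data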;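 note: plate controls were DMSO wells with RBBP9 for no effect and wells lacking RBBP9 protein for full effect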
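System: RBBP9 protein / Quantity: 2.5 µM RBBP9 dispensing solution, before mixing / Also added: Serine-hydrolase probe FP-Rh, 375 nM pre-mixing / Dosing: 7.94 µM single dose, 0.794% DMSO / Timing: enzyme-compound preincubation 30 min, then probe labeling 45 min, 25 °C / Signal: FP readout at 525/598 nm / Controls: DMSO-treated enzyme wells and wells lacking RBBP9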
Arbovirus anti – antivirals against arbovirus infection, primary screen, cell-based, full library, 10K replicate subset. arbovirus infection cell-based antiviral screen. inhibition, % at 10 µM. 200,000 compounds, 0.37% hits. AID 1251, 2008; in the data active = inhibition above about 30%
DTT redox prof – compounds producing H2O2 with reducing agent – biochemical, NIH compound library profiling, artefact control for MLSCN library redox annotation, primary screen. DTT-dependent redox cycling H2O2, phenol red/HRP absorbance; 100% = 100 µM peroxide control, 0% = buffer. activation, % at 10 µM. 200,000 compounds, 0.03% hits. AID 878, 2007;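 active = activation of at least 50% relative to the plate's high and low controls in the primary single-dose screen; inactive = activation below 50%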;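 note: compound incubated with DTT at 0.8 mM final as the reducing agent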
Numbers without * were called inactive; · = no result given. Only some compounds are listed: those with a hit (about 2.2% of all), similar ones and a draw of the others.

SMILES	PKD1 kinase inh	p97 inhibitor	Wee1 stabilizer	RBBP9 inhibitor	Arbovirus anti	DTT redox prof
CCOC(=O)C1(Cc2cccc(F)c2)CCN(C(=O)Cn2cnnn2)CC1	·	-8	1	-11	·	·
CC(C)NC(=O)c1cc2c(s1)CCCC2	-3	3	8.9*	5	9	2
Cc1ccc(-c2csc(NC(=O)/C=C/c3ccco3)c2C(=O)O)cc1	0	4	1	-5	71*	0
CSc1ccc(CN2CCN(CCC(C)C)C(CCO)C2)cc1 (stereo unspecified)	1	2	10*	3	-10	1
C#CC(C)(CC)NC(=O)Cn1nnc(-c2ccc(S(C)(=O)=O)cc2)n1 (stereo unspecified)	-9	-4	7	-3	4	-3
O=C1CCC/C1=C/Nc1ccc(Cl)cc1	-3	3	1	4	-7	3
Cc1cccc(/C(N)=N/OC(=O)COc2ccc(Cl)cc2)c1	0	4	2	-5	36*	-2
O=C(N/N=C/c1ccncc1)c1ccccc1	2	1	2	-2	-2	2
NC(=O)Cn1c(=O)n(C2CCCCC2)c(=O)c2c3c(sc21)CCCCC3	8	5	-2	-12	-22	1
COc1ccc(-n2c(Cc3cccn3C)nnc2SCC(=O)N2CCOCC2)cc1	-10	3	13*	-3	-2	-2
Cc1ccc(CN2CCNC(=O)C2CC(=O)NCCCn2ncc3ccccc32)o1 (stereo unspecified)	6	2	15*	-8	5	-1
O=C(CS(=O)(=O)Cc1ccccc1)Nc1ccc2c(c1)OCO2	2	6	11*	-3	0	0
CSc1ncc(-c2ccc(Cl)cc2)[nH]1	·	-3	6	-12	·	·
COc1ccc(COc2cc(-c3cccc(OC)c3)nc3ccc(N)cc23)cc1	-3	5	9.5*	-11	-26	-1
CCOC(=O)CSc1nc2c(sc(=S)n2-c2ccc(OCC)cc2)c(=O)[nH]1	-1	1	-2	-10	42*	0
O=C1NC(=O)/C(=C\c2ccc(Oc3ccc([N+](=O)[O-])cn3)cc2)S1	2	6	0	-2	33*	0
O=C(CSc1ccccn1)N/N=C/C=C/c1ccccc1	4	5	0	-7	-5	0
Cc1ccc(C[n+]2cccc(-c3ccccc3)c2)c(C)c1	4	4	-3	-1	0	0
O=C(Nc1nccs1)C1(c2ccc(Cl)cc2)CC1	-7	-2	-2	-8	1	-3
O=C(CNC(=O)c1ccco1)NCC(=O)OCc1cccc(Cl)c1	-5	4	2	-7	-1	2
C/C(CC(=O)Nc1ccc(N(C)C)cc1)=N\NC(=O)C(=O)NCc1ccccc1	4	4	9.9*	1	1	0
O=C(CSCc1ccc(Br)cc1)NCc1ccccn1	-5	1	3	2	-4	0
COc1cccc(-n2c(C)cc(/C=C3/C(=N)N4C(=NC3=O)SN=C4S(C)(=O)=O)c2C)c1	-3	5	1	-8	40*	0
Cc1c(N/C(=N/S(=O)(=O)c2ccccc2)c2ccc(Cl)cc2)c(=O)n(-c2ccccc2)n1C	-2	0	-3	-6	-9	0
O=C1CSC(=S)N1/N=C/C=C/c1ccccc1	-5	-5	-2	-15	2	-1
SMILES	PKD1 kinase inh	p97 inhibitor	Wee1 stabilizer	RBBP9 inhibitor	Arbovirus anti	DTT redox prof
COC(=O)c1cc(NC(=S)NCc2ccc(Cl)cc2)cc(C(=O)OC)c1	-9	3	-2	-23	32*	0
C(=N\Nc1nncc2ccccc12)/c1ccccc1	·	-1	7	8	·	·
O=C(O)COc1ccc(=O)n(-c2ccccc2)n1	2	-3	0	0	4	0
Brc1ccccc1/C=N/Nc1ccc2ccccc2n1	6	6	8	-3	39*	0
O=C(O[C@@H]1Cc2c(O)cc(O)cc2O[C@@H]1c1cc(O)c(O)c(O)c1)c1cc(O)c(O)c(O)c1	·	42*	-2	-6	-8	·
CC(C)(C)n1nnnc1C(c1ccc(F)cc1)N(Cc1ccc(F)cc1)Cc1ccco1 (stereo unspecified)	-2	-9	-4	-11	-14	1
COC(=O)c1c(-c2ccccc2)csc1NC(=O)c1ccco1	4	-6	5	-7	-3	0
CC(C)S(=O)(=O)C1=NSC2=NC(=O)/C(=C\c3ccc(-c4ccccc4)o3)C(=N)N21	5	3	-2	-18	33*	1
Cc1nc2c3ccccc3n(CCN3CCCCC3)c2s1	-2	-2	1	-8	-4	0
CCS(=O)(=O)N1Cc2ccccc2CC1C(=O)Nc1nnc(SCc2ccc(F)cc2)s1 (stereo unspecified)	-3	-4	9.1*	-6	-7	0
CC(=O)OC[C@H]1O[C@H](CCO/N=C(\C)CCN2CCCc3nc(C)c(C)cc32)C=C[C@@H]1OC(C)=O	-5	-1	9.6*	-2	0	0
O=C(NCCCN1CCOCC1)c1cc(-c2ccc3c(c2)OCO3)nc2ccccc12	-7	-4	11*	-8	-6	-3
CC(C)(C)c1[nH]nc2c1C(c1cccnc1)C(C#N)=C(N)O2 (stereo unspecified)	0	3	9.9*	-5	4	-1
N=C1C(c2ccccc2)=C(O)CN1c1cccc(O)c1	-4	1	2	-9	2	-1
COc1cccc(NC(=O)C(NC2CCCC2)c2ccccc2)c1 (stereo unspecified)	-7	2	2	-6	-6	2
Cc1ccc(C)c(N(CC(=O)NC2CCCC2)C(=O)CCCC(=O)Nc2ccccn2)c1	-6	1	8.9*	-8	0	0
COc1ccc(N(CC(=O)NC(C)C)S(=O)(=O)c2ccc(NC(C)=O)cc2)cc1	-2	0	8	-4	-1	0
CCOC(=O)C1(CCCc2ccccc2)CCN(C(=O)CCOC)CC1	-7	-4	-1	-10	0	11
CN1CCN(C(=S)c2cn(Cc3ccc(F)cc3)c3ccccc23)CC1	-4	-2	9.2*	-2	2	-1
CCNC(=O)CN1C(=O)NC(Cc2ccccc2)(Cc2ccccc2)C1=O	-4	-6	2	-8	0	-2
CCOC(=O)N1CCC(Nc2c(N3CCN(c4cccc(C(F)(F)F)c4)CC3)c(=O)c2=O)CC1	-14	-3	2	-5	-4	0
O=C(CSc1nnc2ccccn12)Nc1cccc(S(=O)(=O)N2CCOCC2)c1	5	0	0	-5	-3	0
CC1=CCC(C(=O)O)C(C(=O)Nc2ccc(-c3nc4ccc(C)cc4s3)cc2)C1 (stereo unspecified)	·	1	-4	-3	·	·
Cc1cccc(N(C(=O)C(F)(F)F)C(C(=O)NC2CCCCC2)c2cccs2)c1 (stereo unspecified)	-7	2	3	1	10	2
